Source: PubChem
This is a sample that favours compounds with a hit; in the whole collection about 3.4% have one here.
UCH37 inh: inhibitors of human UCH37 deubiquitinase, primary screen, biochemical, Ub-AMC cleavage, fluorescence. Ubiquitin carboxyl-terminal hydrolase isozyme L5 (Homo sapiens), Q9Y5K5. 0.33% of 330,000 active. inhibition, % (test concentration not listed). purified proteasome/UCH37;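 active = mean inhibition over replicate wells above about 20%, limit read from the data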;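 note: 0% = compound-free wells with enzyme and 100% = wells lacking proteasome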
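Reagent: Ub-AMC substrate; assay system: Proteasome-associated human UCH37 deubiquitinase; controls: no-proteasome and no-compound wells; read-out: % inhibition of Ub-AMC cleavage fluorescence; timing: 30 min preincubation with enzyme, 25 min cleavage at room temperature; signal: AMC fluorescence from Ub-AMC cleavage, excitation 355 nm, emission 460 nm; buffer or medium: Tris-HCl pH 7.4 plus ovalbumin, ATP-MgCl2, DTT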
A3A deaminase: APOBEC3A ssDNA deaminase inhibitors, primary screen, selectivity assay for APOBEC3G inhibitor project, biochemical, FAM/TAMRA oligo cleavage fluorescence; DNA dC->dU-editing enzyme APOBEC-3A (Homo sapiens), P31941; inhibition, % at 20 µM; 0.41% of 330,000 active; recombinant A3A, FAM/TAMRA ssDNA deamination fluorescence;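 active = at least 40% inhibition at 20 µM here, with at most 30% in a related deaminase screen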;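 note: plate controls were A3A with DMSO for no effect and wells lacking A3A enzyme for full effect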
Target sequence (P31941 whole entry, looked up): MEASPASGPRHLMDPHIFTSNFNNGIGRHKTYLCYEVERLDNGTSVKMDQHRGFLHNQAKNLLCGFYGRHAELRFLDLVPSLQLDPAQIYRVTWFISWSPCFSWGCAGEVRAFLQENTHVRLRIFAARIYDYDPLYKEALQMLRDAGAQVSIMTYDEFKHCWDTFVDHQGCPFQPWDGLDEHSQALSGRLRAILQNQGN
PolyA inhibitor: polyadenylation inhibitors in yeast reporter cells, primary screen, luminescence, S. cerevisiae; activity score, % at 12 µM; AID 1875, 2009; 0.02% of 300,000 active; S. cerevisiae SKY197-pL101 polyadenylation reporter, beta-gal luminescence; efflux-impaired pdr1/pdr3 knockout yeast; score 100 = 6 SD above DMSO;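 active = lowest replicate activity score at least 50, where 100 means six control SD above control mean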;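 note: yeast exposed to compound for 9 h at 30 °C; higher score means more reporter readthrough which indicates perturbed polyadenylation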
AHR act: AHR activators, primary screen, cell-based, luminescence, luciferase reporter, human; Aryl hydrocarbon receptor (Homo sapiens), P35869; AHR-responsive luciferase reporter cells; activation, % at 5 µM; 2.5% of 320,000 active; in the data active = activation above about 47%;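 note: 0% = vehicle wells and 100% = reference agonist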
Arr AP2 block: inhibitors of beta-arrestin/AP2 binding, primary screen, biochemical, GPCR trafficking, flow cytometry | beta-arrestin 1 C-terminal peptide binding to AP2 beta2-adaptin appendage (human) | FITC-arrestin peptide / GST-AP2 beads; AP2 beta2 appendage carries R879A mutation | inhibition, % at 10 µM | 0.31% of 340,000 active | AID 504490, 2011;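 active = inhibition above a set limit, near 3 SD of compounds lacking own fluorescence, cut at about 54% in these data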;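 note: plate controls were DMSO wells for no effect and 5 µM unlabelled arrestin peptide for full effect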
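System: GST-tagged AP2 beta2-adaptin appendage (R879A) on 4 µm glutathione beads / Reagent: FITC-arrestin peptide, 50 nM / Detection: HyperCyt-sampled flow cytometry, FL1 channel, ex 488/em 535 nm / Timing: 12 min plus 1 h, RT / Buffer or medium: PBS plus Tween 20 (0.05%) and BSA (0.1%)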
A3G deaminase: APOBEC3G DNA deaminase inhibitors, primary screen, biochemical, fluorescence, single-stranded DNA substrate, uHTS; DNA dC->dU-editing enzyme APOBEC-3G (Homo sapiens), Q9HC16; recombinant A3G, ssDNA deamination FAM/TAMRA fluorescence; inhibition, % at 20 µM; 0.28% of 330,000 active;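 active = inhibition of at least 40% at 20 µM, with no more than 30% in the related APOBEC3A deaminase screen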;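 note: plate controls were DMSO wells with A3G for no effect and wells lacking A3G enzyme for full effect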
Target sequence (Q9HC16 whole entry, looked up): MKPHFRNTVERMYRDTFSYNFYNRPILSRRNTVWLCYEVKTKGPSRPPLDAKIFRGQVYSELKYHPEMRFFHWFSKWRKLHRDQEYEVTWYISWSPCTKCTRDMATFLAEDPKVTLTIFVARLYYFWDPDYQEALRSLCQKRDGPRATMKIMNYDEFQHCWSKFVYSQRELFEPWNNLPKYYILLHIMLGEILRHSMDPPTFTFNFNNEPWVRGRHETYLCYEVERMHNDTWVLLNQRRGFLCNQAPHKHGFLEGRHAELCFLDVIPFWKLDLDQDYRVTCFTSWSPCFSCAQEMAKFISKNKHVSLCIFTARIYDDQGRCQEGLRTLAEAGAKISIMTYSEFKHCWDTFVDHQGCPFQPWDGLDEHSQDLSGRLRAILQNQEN
Numbers without * were called inactive.

Results for Cc1onc(-c2ccc(Cl)cc2Cl)c1-c1csc(NN=Cc2ccccc2Cl)n1 ?
UCH37 inh: -48

Results for O=C(Nc1ccsc1C(=O)O)c1ccccc1 ?
UCH37 inh: 5; A3A deaminase: 0; PolyA inhibitor: -14; AHR act: 5; Arr AP2 block: -3; A3G deaminase: -7

Results for Cc1oc2ccc(OCC(N)=O)cc2c1C(=O)OC(C)C ?
UCH37 inh: 1; A3A deaminase: -4; PolyA inhibitor: -9; AHR act: 59*; Arr AP2 block: 25; A3G deaminase: -4

What do the screens show for `COc1ccc(C=NNC(=O)CCC(=O)Nc2ccc(Br)cc2)c(OC)c1`?
UCH37 inh: 3

How did COc1cc2c(cc1NC(=O)C(C)N1CCN(S(=O)(=O)c3ccc(C)c(C)c3)CC1)oc1ccccc12 (configuration not stated) do in these assays?
UCH37 inh: -36; A3A deaminase: 3; PolyA inhibitor: 19; AHR act: 59*; Arr AP2 block: 14; A3G deaminase: 0

Results for S=c1[nH]nc(-c2ccc(Br)cc2)n1-c1ccc(Br)cc1 ?
UCH37 inh: 0; A3A deaminase: -8; PolyA inhibitor: -8; AHR act: 0; Arr AP2 block: 0; A3G deaminase: -4

Results for CC1Sc2n(c3ccccc3[n+]2C)N=C1c1ccccc1 (configuration not stated) ?
UCH37 inh: 7; A3A deaminase: -1; PolyA inhibitor: 2; AHR act: 74*; Arr AP2 block: -9; A3G deaminase: -4

How did NC1=NC2(CCCCC2)N=C(Nc2ccc(F)cc2F)N1 do in these assays?
UCH37 inh: 4; A3A deaminase: 0; PolyA inhibitor: 2; AHR act: 0; Arr AP2 block: -2; A3G deaminase: -4

How did COc1ccc2c(c1)-c1nc(N=Cc3ccc(O)cc3)sc1CC2 do in these assays?
UCH37 inh: 2

Results for COCc1cc(=O)[nH]c(N=C(N)Nc2ccccc2C)n1 ?
UCH37 inh: 29*

What do the screens show for `CCOc1ccccc1NC(=O)c1cccc(NC(=O)CC(c2ccccc2)c2ccccc2)c1`?
UCH37 inh: 1; A3A deaminase: 1; PolyA inhibitor: -13; AHR act: -4; Arr AP2 block: -1; A3G deaminase: 5

What do the screens show for `N=C1/C(=C/c2cccn2-c2ccc([N+](=O)[O-])cc2)C(=O)N=C2SC=CN12`?
UCH37 inh: 4; A3A deaminase: 11; PolyA inhibitor: 7; AHR act: 3; Arr AP2 block: 1; A3G deaminase: 5

How did CCOc1ccc(NC(=O)Nc2cccnc2)cc1 do in these assays?
UCH37 inh: 1; A3A deaminase: -2; PolyA inhibitor: -9; AHR act: 61*; Arr AP2 block: 0; A3G deaminase: -2

Results for Nc1cc(Nc2ccc(Br)cc2)nc(N)n1 ?
UCH37 inh: 2; A3A deaminase: 0; PolyA inhibitor: 7; AHR act: 62*; Arr AP2 block: 4; A3G deaminase: -10

What do the screens show for `CN(C)c1cccc(C(=O)Nc2nnc(Cc3ccccc3)s2)c1`?
UCH37 inh: -72; A3A deaminase: 8; PolyA inhibitor: 21; AHR act: 54*; Arr AP2 block: -15; A3G deaminase: 5

Results for O=C(CN1CCN(CCN2C(=O)c3cccc4cccc(c34)C2=O)CC1)c1ccc(F)cc1 ?
UCH37 inh: -14; A3A deaminase: 10; PolyA inhibitor: 0; AHR act: 31; Arr AP2 block: 12; A3G deaminase: 2

What do the screens show for `O=C(NN=C/C=C/c1ccco1)C(O)c1ccccc1` (configuration not stated)?
UCH37 inh: 11

How did Cc1ccc(-c2n[nH]c(=S)n2N=Cc2ccc(C)s2)cc1 do in these assays?
UCH37 inh: 4

How did CCOC(=O)c1cc(-c2csc(N/N=C/c3ccccc3Cl)n2)on1 do in these assays?
A3A deaminase: 5; PolyA inhibitor: 10; AHR act: 50*; Arr AP2 block: 8; A3G deaminase: -4

What do the screens show for `CC(C)(C)c1n[nH]c(=S)n(N=Cc2cccs2)c1=O`?
UCH37 inh: 4

Results for Nc1ccc(-c2nc3ccccc3o2)cc1 ?
UCH37 inh: -169; A3A deaminase: 10; PolyA inhibitor: -8; AHR act: 30; Arr AP2 block: 34; A3G deaminase: -7

What do the screens show for `Cn1c(=O)n(Cc2ccc(F)cc2)c(=O)c2c1nc1n2CCN1Cc1ccco1`?
UCH37 inh: 6; A3A deaminase: 1; PolyA inhibitor: 2; AHR act: 2; Arr AP2 block: -10; A3G deaminase: -14

What do the screens show for `O=C(Nc1ccsc1C(=O)NC1CC1)c1ccccc1`?
UCH37 inh: 4; A3A deaminase: 2; PolyA inhibitor: -4; AHR act: 59*; Arr AP2 block: 12; A3G deaminase: 2

How did CC(C)NC(=S)N=Nc1c(O)[nH]c2ccc([N+](=O)[O-])cc12 do in these assays?
A3A deaminase: -2; PolyA inhibitor: -8; AHR act: 60*; Arr AP2 block: 5; A3G deaminase: -13

What do the screens show for `Cc1ccc(-c2nn3c(C)nnc3s2)cc1NC(=O)CSc1ccc(Cl)cc1`?
UCH37 inh: 2; A3A deaminase: 5; PolyA inhibitor: 88*; AHR act: -2; Arr AP2 block: 5; A3G deaminase: 2

What do the screens show for `CC(CC(=O)Nc1ccc(OCc2ccccc2)cc1)=NNC(=O)C(=O)Nc1ccccc1C`?
UCH37 inh: 1

What do the screens show for `O=[N+]([O-])c1cc(Cl)c(O)c2ncccc12`?
UCH37 inh: 25*; A3A deaminase: 7; PolyA inhibitor: 2; Arr AP2 block: 7; A3G deaminase: 5

What do the screens show for `O=S(=O)(N=C(c1ccc(Cl)cc1)N1CCOCC1)c1ccc(Cl)cc1`?
UCH37 inh: 4

Results for O=C(Nc1nc2cc3c(cc2s1)OCCO3)c1cccc(N2C(=O)CCC2=O)c1 ?
UCH37 inh: -41; A3A deaminase: 3; PolyA inhibitor: 10; AHR act: 52*; Arr AP2 block: -5; A3G deaminase: 5

How did Cc1ccc(S(=O)(=O)Nc2cc3c(C(=O)Nc4ccccc4)c(C)oc3c3ccccc23)cc1 do in these assays?
UCH37 inh: 1; A3A deaminase: -1; PolyA inhibitor: -3; AHR act: 64*; Arr AP2 block: 0; A3G deaminase: -11
